# Data reported in ChEMBL document CHEMBL3297682, “Synthesis and anticancer activity of γ-(triazolyl ethylidene)butenolides and polyfunctional pyrrolinones” (Eur J Med Chem, 2014).
# The source made the active and inactive calls. No cut-off for these calls is given here.
# How the values were obtained:
# HCT-116 = experiment: Antiproliferative activity against human HCT116 cells after 24 hrs by MTT assay; assay type: functional, cell-based; settings: HCT-116, 24 h
# Procedure, shortened: (§1)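 1×10^4 cells/well seeded in DMEM with 10% FBS and antibiotic-antimycotic, grown 24 h at 37 °C under 5% CO2. Compounds diluted in phenol red-free DMEM with 2% FBS and given for 24 h, with vehicle control. MTT (5 mg/mL, 20 µL) added for 3 h. Formazan dissolved in DMSO, absorbance read at 570 nm. IC50 is the concentration giving 50% growth inhibition.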
# MDA-MB-231 [1] = experiment: Antiproliferative activity against human MDA-MB-231 cells after 24 hrs by MTT assay; assay type: functional, cell-based; settings: MDA-MB-231, 24 h; procedure, shortened: as §1
# HEK293 = experiment: Cytotoxicity against human HEK293 cells after 24 hrs by MTT assay; assay type: cell-based; settings: HEK293, 24 h; procedure, shortened: as §1
# PC-3 = experiment: Antiproliferative activity against human PC3 cells after 24 hrs by MTT assay; assay type: functional, cell-based; settings: PC-3, 24 h; procedure, shortened: as §1
# U-937 = experiment: Antiproliferative activity against human U937 cells after 24 hrs by MTT assay; assay type: functional, cell-based; settings: U-937, 24 h; procedure, shortened: as §1
# MCF7 = experiment: Antiproliferative activity against human MCF7 cells after 24 hrs by MTT assay; assay type: functional, cell-based; settings: MCF7, 24 h; procedure, shortened: as §1
# MDA-MB-231 [2] = experiment: Induction of reactive oxygen species production in human MDA-MB-231 cells after 24 hrs by DCFH-DA dye based flow cytometry; assay type: functional, cell-based
# Procedure, shortened: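 MDA-MB-231 cells (1×10^6) seeded 24 h in six-well plates, then treated 24 h. Cells harvested, washed in PBS and fixed in absolute methanol. Cells resuspended in PBS with 15 µg/mL DCFH-DA for 30 min in the dark, then pelleted, taken up in PBS, and fluorescence read by flow cytometry.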
SMILES,IC50 (HCT-116) [µM],IC50 (MDA-MB-231 [1]) [µM],IC50 (HEK293) [µM],IC50 (PC-3) [µM],IC50 (U-937) [µM],IC50 (MCF7) [µM],Activity (MDA-MB-231 [2])
COC1=C(OC)/C(=C/Cn2cc(C3CC3)nn2)OC1=O,> 100,> 100,> 100,> 100,> 100,> 100,
CC(C)(C)c1ccc(-c2cn(CCC3(O)C(OCc4ccccc4)=C(OCc4ccccc4)C(=O)N3CCc3ccccc3)nn2)cc1 (stereo not given),> 100,> 100,71,65.5,60.2,32,
COC1=C(OC)/C(=C/Cn2cc(CO)nn2)OC1=O,> 100,> 100,> 100,> 100,> 100,35,
O=C1O/C(=C\Cn2cc(-c3ccccc3)nn2)C(OCc2ccccc2)=C1OCc1ccccc1,> 100,44,> 100,> 100,> 100,> 100,
CCCCCCCCN1C(=O)C(OCc2ccccc2)=C(OCc2ccccc2)/C1=C/Cn1cc(-c2ccccn2)nn1,> 100,> 100,83,> 100,90.2,46.2,
CCCc1cn(C/C=C2\OC(=O)C(OCc3ccccc3)=C2OCc2ccccc2)nn1,> 100,> 100,> 100,> 100,> 100,> 100,
CCCCCCCCN1C(=O)C(OCc2ccccc2)=C(OCc2ccccc2)C1(O)CCn1cc(-c2ccccn2)nn1 (stereo not given),> 100,> 100,> 100,80.3,84.2,24.3,
CCCc1cn(CCC2(O)C(OCc3ccccc3)=C(OCc3ccccc3)C(=O)N2CCC)nn1 (stereo not given),> 100,> 100,90,35,> 100,> 100,
COC1=C(OC)/C(=C/Cn2cc(Cc3ccccc3)nn2)OC1=O,> 100,> 100,> 100,> 100,> 100,> 100,
O=C1NC(O)(CCn2cc(Cc3ccccc3)nn2)C(OCc2ccccc2)=C1OCc1ccccc1 (stereo not given),51.2,> 100,86,> 100,> 100,39.2,
CC/C(=C(\c1ccccc1)c1ccc(OCCN(C)C)cc1)c1ccccc1 [TAMOXIFEN],,14,50,7,,6,
COC1=C(OC)/C(=C/Cn2cc(-c3ccc(C(C)(C)C)cc3)nn2)OC1=O,> 100,> 100,> 100,> 100,30,> 100,
CCCCCc1cn(C/C=C2\OC(=O)C(OCc3ccccc3)=C2OCc2ccccc2)nn1,> 100,> 100,> 100,> 100,> 100,> 100,
O=C1O/C(=C\Cn2cc(Cc3ccccc3)nn2)C(OCc2ccccc2)=C1OCc1ccccc1,83.1,29.2,70,71.3,> 100,40,Active
Cc1ccc(-c2cn(C/C=C3\OC(=O)C(OCc4ccccc4)=C3OCc3ccccc3)nn2)cc1,> 100,> 100,> 100,> 100,> 100,> 100,
CC(C)(C)c1ccc(-c2cn(C/C=C3\OC(=O)C(OCc4ccccc4)=C3OCc3ccccc3)nn2)cc1,> 100,51.2,> 100,> 100,> 100,> 100,
CCCCc1cn(C/C=C2\OC(=O)C(OCc3ccccc3)=C2OCc2ccccc2)nn1,64.3,> 100,> 100,> 100,> 100,> 100,
COC1=C(OC)/C(=C/Cn2cc(CCCCO)nn2)OC1=O,> 100,87.5,> 100,> 100,> 100,35,
CCCCCCc1cn(C/C=C2\OC(=O)C(OC)=C2OC)nn1,> 100,74.7,> 100,> 100,> 100,> 100,
CCCCCC(O)c1cn(C/C=C2\OC(=O)C(OC)=C2OC)nn1 (stereo not given),> 100,35.5,80,> 100,> 100,> 100,
Cc1ccc(-c2cn(CCC3(O)NC(=O)C(OCc4ccccc4)=C3OCc3ccccc3)nn2)cc1 (stereo not given),74.3,82.2,45,84.2,54,24,
O=C1O/C(=C\Cn2cc(C3CC3)nn2)C(OCc2ccccc2)=C1OCc1ccccc1,> 100,> 100,> 100,> 100,> 100,> 100,
O=C1O/C(=C\Cn2cc(CCCCO)nn2)C(OCc2ccccc2)=C1OCc1ccccc1,> 100,> 100,> 100,> 100,> 100,53.6,
O=C1NC(O)(CCn2cc(C3=CCCCC3)nn2)C(OCc2ccccc2)=C1OCc1ccccc1 (stereo not given),> 100,13.1,70,67.2,> 100,> 100,Active
CCCc1cn(C/C=C2/C(OCc3ccccc3)=C(OCc3ccccc3)C(=O)N2CCC)nn1,> 100,> 100,82,> 100,80.5,66.8,
O=C1O/C(=C\Cn2cc(C3=CCCCC3)nn2)C(OCc2ccccc2)=C1OCc1ccccc1,> 100,> 100,> 100,55.6,> 100,> 100,
COC1=C(OC)/C(=C/Cn2cc(-c3ccccn3)nn2)OC1=O,> 100,> 100,> 100,> 100,> 100,> 100,
COC1=C(OC)/C(=C/Cn2cc(-c3ccccc3)nn2)OC1=O,> 100,> 100,> 100,> 100,> 100,> 100,
O=C1O/C(=C\Cn2cc(-c3ccccn3)nn2)C(OCc2ccccc2)=C1OCc1ccccc1,> 100,> 100,> 100,> 100,70.2,> 100,
CC(C)(C)c1ccc(-c2cn(CCC3(O)NC(=O)C(OCc4ccccc4)=C3OCc3ccccc3)nn2)cc1 (stereo not given),> 100,> 100,> 100,43,56.5,25.1,
